ChEMBL document CHEMBL2146385, “Synthesis and antiviral evaluation of bis(POM) prodrugs of (E)-[4'-phosphono-but-2'-en-1'-yl]purine nucleosides” (Eur J Med Chem, 2012)
The source made the active and inactive calls. No cut-off for these calls is given here.

Experiments:
Vaccinia virus = test: Antiviral activity against Vaccinia virus infected in HEL assessed as inhibition of virus-induced cytopathicity after 3 days; format: functional, organism-based; conditions: Orthopoxvirus vaccinia, 72 h
Human alphaherpesvirus 1 [1] = test: Antiviral activity against HSV1 KOS infected in HEL assessed as inhibition of virus-induced cytopathicity after 3 days; format: functional, organism-based; conditions: Human alphaherpesvirus 1, KOS, 72 h
Human alphaherpesvirus 2 = test: Antiviral activity against HSV2 G infected in HEL assessed as inhibition of virus-induced cytopathicity after 3 days; format: functional, organism-based; conditions: Human alphaherpesvirus 2, strain G, 72 h
Outline: (§1)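 Confluent cell monolayers infected with 100 CCID50 of virus in the presence of test compound at 100, 20,... μM. Cytopathicity was scored once it was complete in untreated infected controls.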

Human alphaherpesvirus 1 [2] = test: Antiviral activity against acyclovir-resistant thymidine kinase deficient HSV1 KOS infected in HEL assessed as inhibition of virus-induced cytopathicity after 3 days; format: functional, organism-based; conditions: Human alphaherpesvirus 1, KOS, 72 h
Human alphaherpesvirus 3 [3] = test: Antiviral activity against VZV OKA expressing thymidine kinase infected in HEL cells assessed as inhibition of virus-induced cytopathogenicity after 3 days; format: functional, cell-based; conditions: Human alphaherpesvirus 3, strain Oka vaccine, 72 h
Human alphaherpesvirus 3 [4] = test: Antiviral activity against thymidine kinase-deficient VZV 07/1 infected in human HEL cells assessed as reduction of virus-induced cytopathogenicity after 3 days; format: functional, organism-based; conditions: Human alphaherpesvirus 3, 07/1, HEL, 72 h
[5] = Cytotoxicity against HEL assessed as minimum compound concentration causes microscopically detectable alteration of cell morphology after 3 days; format: cell-based; conditions: human, HEL cells
[6] = Cytotoxicity against HEL after 3 days; format: cell-based; conditions: human, HEL cells
Outline: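 HEL cells were seeded at 5×10^3 cells/well and allowed to grow for 24 h, then given medium with varying compound concentrations. After 3 days at 37 °C, cells were counted with a Coulter counter.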

[7] = tested on: Human immunodeficiency virus 1; test: Antiviral activity against HIV1 3B infected in human CEM cells assessed as inhibition of virus-induced giant cell formation after 4 days; format: functional, organism-based; conditions: Human immunodeficiency virus 1, 3B, CCRF-CEM, 96 h
Outline: (§2)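 Human CEM cells (~3×10^5 cells/cm3) were infected with 100 CCID50 of HIV-1(IIIB) or HIV-2(ROD) per ml and seeded into wells containing compound dilutions. After 4 days at 37 °C, giant cell formation was examined microscopically.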

[8] = tested on: Human immunodeficiency virus 2; test: Antiviral activity against HIV2 ROD infected in human CEM cells assessed as inhibition of virus-induced giant cell formation after 4 days; format: functional, organism-based; conditions: Human immunodeficiency virus 2, ISOLATE ROD, CCRF-CEM, 96 h; outline: as §2
L1210 = test: Cytotoxicity against mouse L1210 cells; format: cell-based
CCRF-CEM = test: Cytotoxicity against human CEM cells; format: cell-based
HeLa = test: Cytotoxicity against human HeLa cells; format: cell-based
[9] = Selectivity index, ratio of CC50 for human CEM cells to EC50 for HIV2 ROD; format: toxicity, cell-based, CCRF-CEM; conditions: read-out: Ratio CC50/EC50
[10] = tested on: Vesicular stomatitis virus; test: Antiviral activity against Vesicular stomatitis virus infected in MDCK assessed as inhibition of virus-induced cytopathicity after 3 days; format: functional, organism-based
Influenza A virus [11] = test: Antiviral activity against Influenza A virus H1N1 infected in MDCK assessed as inhibition of virus-induced cytopathicity after 3 days; format: functional, organism-based
Influenza A virus [12] = test: Antiviral activity against Influenza A virus H3N2 infected in MDCK assessed as inhibition of virus-induced cytopathicity after 3 days; format: functional, organism-based
Influenza B virus = test: Antiviral activity against Influenza B virus infected in MDCK assessed as inhibition of virus-induced cytopathicity after 3 days; format: functional, organism-based
Human respirovirus 3 = test: Antiviral activity against Parainfluenza-3 virus infected in african green monkey Vero assessed as inhibition of virus-induced cytopathicity after 3 days; format: functional, organism-based; outline: as §1
[13] = tested on: Mammalian orthoreovirus 1; test: Antiviral activity against Reovirus-1 infected in african green monkey Vero assessed as inhibition of virus-induced cytopathicity after 3 days; format: functional, organism-based; outline: as §1
Sindbis virus = test: Antiviral activity against Sindbis virus infected in african green monkey Vero assessed as inhibition of virus-induced cytopathicity after 3 days; format: functional, organism-based; outline: as §1
Punta Toro virus = test: Antiviral activity against Punta Toro virus infected in african green monkey Vero assessed as inhibition of virus-induced cytopathicity after 3 days; format: functional, organism-based; outline: as §1
[14] = tested on: Vesicular stomatitis virus; test: Antiviral activity against Vesicular stomatitis virus infected in human HeLa assessed as inhibition of virus-induced cytopathicity after 3 days; format: functional, organism-based
Coxsackievirus B4 = test: Antiviral activity against Coxsackievirus B4 infected in human HeLa assessed as inhibition of virus-induced cytopathicity after 3 days; format: functional, organism-based; outline: as §1
[15] = tested on: Respiratory syncytial virus; test: Antiviral activity against Respiratory syncytial virus infected in human HeLa assessed as inhibition of virus-induced cytopathicity after 3 days; format: functional, organism-based; outline: as §1

| SMILES | EC50 (Vaccinia virus) | EC50 (Human alphaherpesvirus 1 [1]) | EC50 (Human alphaherpesvirus 2) | EC50 (Human alphaherpesvirus 1 [2]) | EC50 (Human alphaherpesvirus 3 [3]) | EC50 (Human alphaherpesvirus 3 [4]) | MCC at 72 h [5] | CC50 at 72 h [6] | EC50 [7] | EC50 [8] | IC50 (L1210) | IC50 (CCRF-CEM) | IC50 (HeLa) | selectivity ratio [9] | Activity [10] | Activity (Influenza A virus [11]) | Activity (Influenza A virus [12]) | Activity (Influenza B virus) | Activity (Human respirovirus 3) | Activity [13] | further results |
| --- | --- | --- | --- | --- | --- | --- | --- | --- | --- | --- | --- | --- | --- | --- | --- | --- | --- | --- | --- | --- | --- |
| COc1nc(N)nc2c1ncn2C/C=C/CP(=O)(OCOC(=O)C(C)(C)C)OCOC(=O)C(C)(C)C | 16 µM | 6 µM | 6.5 µM | 7.5 µM | 0.1 µM | 0.5 µM | > 100 µM | 1.6 µM | > 0.4 µM | 0.28 µM | 37 µM | 8 µM | 37 µM | 28.5 | inactive | inactive | inactive | inactive | inactive | inactive | Activity (Sindbis virus): inactive; Activity (Punta Toro virus): inactive; Activity [14]: inactive; Activity (Coxsackievirus B4): inactive; Activity [15]: inactive |
| CC(C)(C)C(=O)OCOP(=O)(C/C=C/Cn1cnc2c(N)nc(N)nc21)OCOC(=O)C(C)(C)C | > 20 µM | 20 µM | 20 µM | 20 µM | 6.8 µM | 12 µM | > 100 µM | 36 µM | 6.6 µM | 6.3 µM | 128 µM | 46 µM | 128 µM | 7.3 | inactive | inactive | inactive | inactive | inactive | inactive | Activity (Sindbis virus): inactive; Activity (Punta Toro virus): inactive; Activity [14]: inactive; Activity (Coxsackievirus B4): inactive; Activity [15]: inactive |
